Shown are actives, neighbours in structure and some others; about 4% of the full set was active somewhere.
Pf gametocyte: P. falciparum stage V gametocyte viability inhibition. P. falciparum stage V gametocytes, ATP luminescence, 24 h. inhibition, % at 10.9 µM. 150,000 tested, 0.065% active;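 active means inhibition above the mean plus 3 SD of compounds within the control limits, set per campaign, cut at about 38% in these data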;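 further: 0% = DMSO wells and 100% = medium only without gametocytes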
KCC2 mod: modulates chloride dependent transport by human KCC2 | Q9H2X9 | KCC2 cells, thallium flux FluoZin-2 fluorescence | B-score of Tl+ flux slope (higher = more flux/activation; lower = inhibition) at 10 µM | 190,000 tested, 2.2% active | AID 1456;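 active means thallium flux slope and its plate-corrected score both differing from the plate sample mean at a set confidence after two filtering rounds, in either direction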;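 further: slope of fluorescence scaled to starting intensity during 10 to 20 s after thallium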
MT stabilize HCS: stabilizes microtubules in HeLa cells. HeLa tubulin immunostaining HCS, 24 h; share of cells brighter than vehicle mean+2SD. % tubulin-high responders, % at 10 µM. 200,000 tested, 0.83% active;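 active means plate Z-score above 3 for both tubulin-high and condensed-nucleus cell shares, with cell loss under 80%, at 10 µM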;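 further: anti alpha tubulin signal scored within the nucleus-defined area of each cell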
WT yeast gro inh: growth inhibition of WT yeast, mitochondrial fusion screen; mitochondrial fusion phenotypic screen, WT strain; inhibition, % at 10 µM; 190,000 tested, 2.1% active; AID 1362; in the data active means inhibition above about 58%; tested in S. cerevisiae
b-catenin transl: modulators of beta-catenin nuclear translocation. HeLa beta-catenin nuclear translocation, immunofluorescence imaging. nuclear translocation activity, % at 5 µM. 190,000 tested, 0.3% active. AID 1665;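 active means nuclear translocation activity above 50% at 5 µM, with a well cell count of 50 or more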;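 further: per-cell ratio of nuclear to cytoplasmic median beta-catenin stain intensity; plate controls were DMSO negative control for no effect and GSK-3 inhibitor IX positive control for full effect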
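Assay system: human HeLa cells, native beta-catenin; doses: 5 µM primary, 0.02–20 µM confirmation; incubation: compound treatment 24 h, 37°C, 5% CO2; technique: fluorescence imaging of beta-catenin antibody stain plus DAPI; measure: % activation, nuclear-to-cytoplasmic median beta-catenin signal ratio per cell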
* = called active by the depositor; i = inactive; / = no result given.

SMILES | Pf gametocyte | KCC2 mod | MT stabilize HCS | WT yeast gro inh | b-catenin transl
N#Cc1c(C(F)(F)F)cc(-c2cccs2)nc1SCc1ccc(Cl)nc1 | 1 | / | 4 | -12 | -4
CC(=O)n1cc([C@H]2C=C(C(=O)N3CCN(Cc4ccc5c(c4)OCO5)CC3)O[C@@H](OCc3ccc(CO)cc3)C2)c2ccccc21 | / | 0.37 | 3 | 4 | -1
CC(=O)N1c2ccccc2C2(O)N=C(C)SC12 (stereo unspecified) | / | 0.44 | 1 | 5 | -3
Cc1cccc(-c2oc(C)c(C)[n+]2[O-])c1 | / | -0.11 | 2 | -1 | /
CC1CC(N(C(=O)c2ccc(Cl)cc2)c2ccccc2)c2ccccc2N1C(=O)c1ccco1 (stereo unspecified) | -12 | -0.35 | 3 | 84* | /
Cn1cc(S(=O)(=O)N2CCCC(C(=O)O)C2)cn1 (stereo unspecified) | 5 | 0.39 | 4 | 0 | -3
O=C(Cc1n[nH]c(=O)c2ccccc12)OCC(=O)c1ccc2c(c1)OCCO2 | / | 0.4 | 21* | 0 | 18
COC(=O)c1ccc2nc(Nc3nc4ccc(F)cc4s3)sc2c1 | / | 0.63 | 2 | 28 | 1
COc1ccc(-n2cc(C#N)c(=O)[nH]c2=O)cc1 | 18 | -0.046 | 1 | 5 | -1
Cc1cc(NC(=S)N(Cc2cccc(Br)c2)CC2CCC(C(=O)O)CC2)ccc1Cl (stereo unspecified) | 10 | -1.9 | 2 | 71* | -2
Cc1c(F)cccc1NC(=O)CCCCCC1NC(=O)NC1C (stereo unspecified) | -17 | 0.22 | 1 | -3 | -1
COc1ccc(-c2csc(NS(=O)(=O)c3ccc([N+](=O)[O-])cc3)n2)cc1 | -3 | -1.9 | 2 | 20 | 0
COc1cc(NC(=O)Nc2ccc3c(c2)OCO3)cc(OC)c1OC | -7 | -0.35 | 4 | -12 | 2
CCCCNC(=S)NCc1ccc2[nH]c3c(c2c1)CCCC3 | / | -0.52 | 2 | 69* | -1
Cc1nn(-c2ccccc2)c(Cl)c1/C=C(\CC(=O)O)c1nc2ccccc2s1 | / | -3* | 2 | -4 | -1
Cn1cc(CNC(=O)CC2C(=O)NCCN2CC(C)(C)C)cn1 (stereo unspecified) | -27 | / | 3 | 9 | -3
CCn1c(=O)cc(SCC(=O)NCc2ccc(C)cc2)c2ccccc21 | 2 | 0.016 | 31* | 5 | 0
CCC(=O)NC(c1ccc([N+](=O)[O-])cc1)c1c(O)ccc2ccccc12 (stereo unspecified) | / | / | 3 | 12 | 1
COc1ccc(/C=C/C(=O)Oc2ccc(C)cc2)cc1 | -20 | / | / | / | /
Cc1cccc(CSc2cccc3cccnc23)c1 | / | 19* | 4 | 65 | /
O=C(c1ccc(Cl)c(Cl)c1)c1cnc(Nc2ccccc2)s1 | -5 | / | 2 | 87* | 4
CC1CCC(C(C)C)C(OC(=O)COC(=O)c2ccc(N)cc2)C1 (stereo unspecified) | 5 | 0.76 | 2 | 32 | 1
CCOC(=O)c1c(N)sc(-c2ccccc2)c1C | / | 0.5 | 4 | 12 | 7
Cc1sc(NC(=O)c2ccco2)c(C(c2cccnc2)N2CCN(CCO)CC2)c1C (stereo unspecified) | 11 | -0.38 | 2 | -7 | -1
CCOC(=O)N1CCC(NC(=O)Cn2ncc3c4ccccc4n(C)c3c2=O)CC1 | / | -2.6* | 4 | -13 | -2
SMILES | Pf gametocyte | KCC2 mod | MT stabilize HCS | WT yeast gro inh | b-catenin transl
C=CCc1cccc(CNc2nc3ccccc3n2CCC)c1O | 0 | 1 | 2 | 59* | -4
COc1ccc(S(=O)(=O)N2CCC(C(=O)N3CCCCC3)CC2)cc1OC | -16 | / | 4 | 61* | 1
CCOc1ccc(NC(=O)CCN2CCN(C)CC2)cc1 | 8 | / | / | / | /
S=c1[nH]nc(COc2ccccc2)n1Cc1ccccc1 | 6 | 3.3 | 2 | 49 | 2
CC(C)C(=O)Nc1nc2cc3c(cc2s1)OCO3 | / | / | 11 | 0 | 0
Cc1cccc(NC(=S)NC2CCCCCC2)c1C | -13 | 0.65 | 3 | 67 | 0
O=C(Nc1cccc(S(=O)(=O)Nc2ccccc2F)c1)c1ccc2ccccc2n1 | -10 | -0.056 | 3 | 87* | -5
CC(C(=O)Nc1cccnc1)C1Sc2ccccc2NC1=O (stereo unspecified) | -16 | / | 3 | -11 | -2
Fc1cccc2sc(Nc3nnc(-c4ccco4)o3)nc12 | / | 33* | 4 | 14 | 0
CN(C)c1ccc(C(CNS(=O)(=O)c2ccc(F)c(F)c2)c2c[nH]c3ccccc23)cc1 (stereo unspecified) | -14 | -0.072 | 5 | 74* | -2
CCOc1ccc(NC(=O)C2CC(=O)N(C(C)C)C2)cc1 (stereo unspecified) | 1 | -0.42 | 3 | 63* | -2
Clc1ccc(CSc2nnc(CNc3cccc(Cl)c3)o2)cc1 | / | -0.29 | 3 | 81* | 8
Cc1ccc(C)c(N2CCN(C(=O)c3ccccc3Br)CC2)c1 | 2 | -0.013 | 2 | 58* | /
COc1ccc(/C=N/NC(=O)c2cccnc2)cc1CSc1nc2ccccc2s1 | 19 | -0.92 | 13 | 32 | 153*
CCOc1nsc(OCC)n1 | / | -0.28 | / | / | -1
Cc1ccc(N2CCN(C(=O)c3ccccc3Br)CC2)c(C)c1 | 21 | 0.38 | 3 | 17 | 0
Cc1cc2nnc(SCC(=O)NCc3cccs3)n2c2ccccc12 | -2 | -0.75 | 42* | 5 | 45
S=c1[nH]nc(COc2ccccc2)n1/N=C/C(Cl)=C/c1ccccc1 | -6 | 2.4 | 5 | 73* | 3
COc1ccc(S(=O)(=O)Nc2cc3c(cc2C(C)=O)OCO3)cc1 | 18 | -0.054 | 42* | 9 | 1
CCc1ccc(CN(C)C(=O)CCc2nc3ccccc3n(-c3ccc(OC)cc3)c2=O)cc1 | 3 | -0.41 | 2 | 58* | -2
COc1ccccc1C(=O)OCc1ccc2sc(C)nc2c1 | 8 | -0.39 | 3 | -11 | 3
C[C@H]1COC(=O)[C@@H](Cc2ccc(F)cc2)C/C=C\C[C@@H](CC(=O)N[C@@H](CO)Cc2ccccc2)C(=O)N1 | 19 | / | / | / | /
CCN(CC)S(=O)(=O)c1ccc2[nH]c(=O)cc(C(=O)Nc3cccc(C(C)=O)c3)c2c1 | 3 | -0.031 | 5 | -12 | 0
O=C(N/N=C/c1cc(Cl)ccc1O)c1ccccc1Br | -20 | -0.99 | 3 | 4 | 2
COc1cccc(N2CCN(C(=O)C3CCN(S(=O)(=O)c4cccs4)CC3)CC2)c1 | / | 0.13 | 2 | 4 | 0
COC(=O)c1ccc(Nc2cc(C)nc3ccccc23)cc1 | -21 | / | / | / | 79*
Cc1cc2nc3c(=O)n(C4CCCCC4)c(=O)[nH]c3nc2cc1N | 14 | i | 5 | -4 | 1
Clc1ccc(-c2ccc(/C=N/Nc3cc(N4CCOCC4)nc(N4CCOCC4)n3)o2)cc1 | / | 0.0051 | 1 | 60* | 3
O=C(NCc1ccccc1C(F)(F)F)C1CC(c2cc(C(F)(F)F)cc(C(F)(F)F)c2)=NO1 (stereo unspecified) | / | 0.014 | / | / | 0
COc1cc2c(cc1NC(=O)COC(=O)C(CCSC)NC(=O)c1ccccc1Cl)oc1ccccc12 (stereo unspecified) | 10 | 0.29 | 4 | -22 | /

Source: PubChem
